The first assay has as its target T1, Trypanothione reductase (Trypanosoma cruzi, UniProt P28593). The assay can be described thus: The competitive inhibitory activity against trypanothione reductase was evaluated from Lineweaver Burk plots. The conditions noted are these: read-out: Ki app. In a few lines: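 Recombinant T. cruzi TR purified from E. coli SG5, 7–10 mU per assay, at 25 °C in 40 mM Hepes, 1 mM EDTA, pH 7.5 with 100 µM NADPH. TS2 varied without inhibitor and at two inhibitor levels. Each point was measured at least twice. Apparent Ki is the mean of Ki,slope values from Lineweaver–Burk plots at each [I].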
T1 sequence (P28593 whole entry): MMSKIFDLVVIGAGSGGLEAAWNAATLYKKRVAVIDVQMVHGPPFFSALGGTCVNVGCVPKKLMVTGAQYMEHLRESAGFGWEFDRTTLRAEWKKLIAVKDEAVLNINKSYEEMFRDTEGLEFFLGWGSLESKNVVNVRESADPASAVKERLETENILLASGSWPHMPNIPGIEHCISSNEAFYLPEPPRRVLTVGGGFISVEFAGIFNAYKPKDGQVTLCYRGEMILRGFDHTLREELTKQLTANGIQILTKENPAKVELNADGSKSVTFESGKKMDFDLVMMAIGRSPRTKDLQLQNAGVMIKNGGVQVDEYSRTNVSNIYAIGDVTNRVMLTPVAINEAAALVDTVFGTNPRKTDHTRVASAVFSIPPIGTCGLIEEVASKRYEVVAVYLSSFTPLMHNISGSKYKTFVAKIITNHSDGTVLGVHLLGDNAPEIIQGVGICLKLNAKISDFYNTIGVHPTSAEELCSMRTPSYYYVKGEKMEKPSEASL
In the case of `CCN(CC)CCCCC(C)Nc1c2ccccc2nc2cc(Cl)ccc12` (centres undefined), the Ki amounted to 11 µM.

Take `Nc1c2c(nc3ccccc13)CCCC2` [TACRINE]: the Ki was found to be 140 µM.

With `Nc1c2ccccc2nc2cc(Cl)ccc12`, the Ki worked out at 43 µM.

For `CCN(CC)CCCCC(C)Nc1c2ccc(Cl)cc2nc2ccc(OC)cc12` (centres undefined), the Ki was found to be 5.5 µM.

As for `CCN(CC)CCCC(C)Nc1c2ccccc2nc2cc(Cl)ccc12` (centres undefined), the Ki turned out to be 10 µM.

As for `COc1ccc2nc3cc(Cl)ccc3c(N)c2c1`, the Ki amounted to 7 µM.

In the case of `CCN(CC)CCCC(C)Nc1c2ccccc2nc2ccc(OC)cc12` (centres undefined), the Ki worked out at 27 µM.

`Nc1c2ccccc2nc2ccccc12` [AMINACRINE]: the Ki is 38 µM.

Take `Nc1c2c(nc3cc(Cl)ccc13)CCCC2`: the Ki stood at 80 µM.

As to `CCN(CC)CCCC(C)Nc1c2ccc(Cl)cc2nc2ccc(OC)cc12` (centres undefined) [QUINACRINE], the Ki worked out at 19 µM.

The next assay concerns the target T1, Trypanothione reductase. The assay can be described thus: The mixed type inhibitory activity against trypanothione reductase was evaluated from Lineweaver Burk plots and Cornish-Bowdwn plots.
Details: not given
Turning to `CCN(CC)CCCCSc1c2ccc(Cl)cc2nc2ccc(OC)cc12`, the Ki was determined as 21 µM.

`CCN(CC)CCSc1c2ccc(Cl)cc2nc2ccc(OC)cc12` came in with a Ki of 83 µM.

For a further assay, the target named is T1, Trypanothione reductase. The assay can be described thus: The mixed type inhibitory activity against trypanothione reductase was evaluated from Lineweaver Burk plots.
Details: not given
For `CCN(CC)CCCCSc1c2ccc(Cl)cc2nc2ccc(OC)cc12`, the Ki was 67 µM.

For the compound `CCN(CC)CCSc1c2ccc(Cl)cc2nc2ccc(OC)cc12`, the Ki turned out to be 37 µM.
